From ChEMBL document CHEMBL5223168, “Using Imidazo[2,1-b][1,3,4]thiadiazol Skeleton to Design and Synthesize Novel MNK Inhibitors” (ACS Med Chem Lett, 2023)
The source made the active and inactive calls. No cut-off for these calls is given here.

Experiments:
[1] = biological target: MAP kinase-interacting serine/threonine-protein kinase 2 (Homo sapiens, UniProt Q9HBH9); assay: Inhibition of MNK2 (unknown origin) at 3 uM in presence of ATP by kinase assay
Procedure, shortened: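 Single-point kinase profiling: inhibitor tested at 3 μM against a panel of 60 kinases from different families, activity presented as heatmap.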

MDA-MB-231 [2] = assay: Antiproliferative activity against human MDA-MB-231 cells assessed as reduction in cell viability at 5 uM incubated upto 6 days by trypan blue assay; format: functional, cell-based; conditions: time <= 6.0 day
Procedure, shortened: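 A549 or MDA-MB-231 cells cultured with 5 μM compound for up to 6 days; cell number counted over time; p-eIF4E followed by immunoblot up to 96 h.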

[3] = biological target: Eukaryotic translation initiation factor 4E (Homo sapiens) (UniProt P06730); assay: Inhibition of eIF4E phosphorylation in human MDA-MB-231 cells at 5 uM and measured upto 96 hrs by Western blot analysis; format: cell-based
Procedure, shortened: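 Cells maintained with compound at 5 μM for up to 6 days for cell counts; eIF4E phosphorylation followed by immunoblot for up to 96 h.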

A549 = assay: Induction of cell cycle arrest in human A549 cells assessed as decrease in cyclin B1 level at 5 uM incubated for 24 hrs by Western blot analysis; format: functional, cell-based
Procedure, shortened: (§1)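 A549 and MDA-MB-231 cells treated 24 h with 5 μM; lysates resolved by SDS-PAGE and immunoblotted for cyclin B1, cyclin D3 and MMP-3.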

MDA-MB-231 [4] = assay: Downregulation of MMP-3 in human MDA-MB-231 cells at 5 uM incubated for 24 hrs by Western blot anlaysis; format: functional, cell-based; procedure, shortened: as §1
MDA-MB-231 [5] = assay: Antimigratory activity against human MDA-MB-231 cells assessed as inhibition of cell migration at 5 uM and measured upto 24 hrs by scratch wound healing assay; format: functional, cell-based
Procedure, shortened: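 Scratch wound-healing: A549 or MDA-MB-231 monolayers wounded, then exposed to 5 μM compound or DMSO; wound imaged at 6 and 24 h; percentage change in wound area quantified by image analysis at each time point.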

[6] = Apparent volume of distribution in mouse at 25 mg/kg, iv and measured upto 24 hrs; format: ADME, organism-based; conditions: in vivo, read-out: Vz
[7] = Tmax in mouse at 50 mg/kg, po and measured upto 24 hrs; format: ADME, organism-based; conditions: in vivo

Sequence of MAP kinase-interacting serine/threonine-protein kinase 2 (Q9HBH9 whole entry, looked up): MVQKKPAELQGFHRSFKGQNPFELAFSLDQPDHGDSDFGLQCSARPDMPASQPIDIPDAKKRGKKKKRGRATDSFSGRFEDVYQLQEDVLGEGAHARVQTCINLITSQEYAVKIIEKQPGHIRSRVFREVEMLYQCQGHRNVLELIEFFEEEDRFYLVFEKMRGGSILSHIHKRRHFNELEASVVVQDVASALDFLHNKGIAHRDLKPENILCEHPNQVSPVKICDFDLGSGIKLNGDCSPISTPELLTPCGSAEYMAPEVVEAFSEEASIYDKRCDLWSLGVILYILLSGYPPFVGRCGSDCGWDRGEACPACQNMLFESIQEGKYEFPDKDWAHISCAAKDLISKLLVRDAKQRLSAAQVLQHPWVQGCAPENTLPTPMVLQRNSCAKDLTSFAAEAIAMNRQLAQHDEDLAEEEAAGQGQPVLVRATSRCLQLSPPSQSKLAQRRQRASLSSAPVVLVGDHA
Sequence of Eukaryotic translation initiation factor 4E (Homo sapiens) (P06730 whole entry): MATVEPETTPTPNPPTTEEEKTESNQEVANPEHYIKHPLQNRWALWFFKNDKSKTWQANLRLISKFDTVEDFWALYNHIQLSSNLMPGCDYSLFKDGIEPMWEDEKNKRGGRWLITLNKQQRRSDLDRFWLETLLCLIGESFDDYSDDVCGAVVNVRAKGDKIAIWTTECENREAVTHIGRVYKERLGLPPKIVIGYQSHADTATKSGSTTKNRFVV

Structure (SMILES): CN1CCN(C(=O)c2ccc(-c3nn4c(-c5ccc(C#N)cc5)cnc4s3)cc2)CC1
- inhibition [1]: 100%
- Activity (MDA-MB-231 [2]): Active
- inhibition [3]: Active
- Activity (A549): Active
- Activity (MDA-MB-231 [4]): Active
- Activity (MDA-MB-231 [5]): Active
- Vd [6]: 1.52 L/kg
- Tmax [7]: 1 h
